Source: paper PMC3394096 (Investigational New Drugs, 2011)
pIC50: −log10 of the molar value. “Also recorded” adds a separate entry of the source. Marks after values point to notes of the source that are not given here.

Legend:
[1] = Phase I plasma pharmacokinetics, 24-hour continuous IV infusion; format: in vivo, human
Outline: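 Test compound given to patients as a 24 h continuous IV infusion in 21-day cycles. Plasma sampled predose, at 1, 3, 6, 12, 16 and 24 h, then at 24.5–96 h from infusion start. Extraction used pH 10.7 carbonate buffer with MTBE:hexane, then HPLC-MS/MS in positive ion mode; standard curve 1–200 ng/mL. t1/2 from an unweighted single-exponential fit to the log-linear terminal phase. AUC(0-∞) by linear up/log down with extrapolation. Clearance calculated as dose/AUC.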

[2] = Phase I urinary recovery of unchanged drug; format: in vivo, human; settings: on average, at the highest dose levels
Outline: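 Urine collected during the 24 h infusion at 0–4, 4–8, 8–12 and 12–24 h, then at 24–28, 28–32, 32–36 and 36–48 h from infusion start. Unchanged test compound concentration and urine volume per interval gave total urinary recovery as percentage of dose. Calculated for subjects at the highest dose levels.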

[3] = Phase I safety, dose-limiting toxicity and maximum tolerated dose; format: in vivo, human
[4] = system: solid tumors; assay: Phase I tumor response; format: in vivo, human
Outline: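 Patients with measurable taxane-resistant solid tumors received a 24 h continuous IV infusion every 21 days, with serial radiologic assessments. At baseline, longest diameters were summed for up to five lesions per organ and ten in total. Lesions had to measure ≥20 mm by conventional techniques or ≥10 mm by spiral CT. Response and progression were graded by RECIST v1.0.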

[5] = system: Ca125 antigen; assay: Phase I serum Ca125 antigen; format: in vivo, human; settings: ovarian cancer patient with prolonged stable disease
[6] = system: KSP; settings: read-out: IC50 (KSP); background statement, ref not given; cited from earlier work
[7] = system: human ovarian carcinoma cells; settings: treated human ovarian carcinoma cells; cited from earlier work
[8] = system: A2780 (ovarian cancer); settings: cited from earlier work
[9] = system: HCT116 (colon cancer); settings: cited from earlier work
[10] = system: KB-3-1 (cervical cancer); settings: cited from earlier work
[11] = system: xenograft tumors; settings: mice, multi-dose regimen; background statement, ref not given; cited from earlier work
[12] = system: other kinesins; settings: background statement, ref not given; cited from earlier work
[13] = 12 mg/m^2/24 h, treatment-related, all cycles (n=47)
[14] = 17 mg/m^2/24 h, treatment-related, all cycles (n=47)
[15] = 24 mg/m^2/24 h, treatment-related, all cycles (n=47)
[16] = 48 mg/m^2/24 h, treatment-related, all cycles (n=47)

## CN1CC[C@H](N(C)C(=O)N2CC(c3cc(F)ccc3F)=C[C@@]2(CO)c2ccccc2)[C@H](F)C1 [MK-0731, (2S)-4-(2,5-difluorophenyl)-n-[(3R,4S)-3-fluoro-1-methylpiperidin-4-yl]-2-(hydroxymethyl)-N-methyl-2-phenyl-2,5-dihydro-1H-pyrrole-1-carboxamide]
[1]; 6 to 48 mg/m^2/24 h
  dose dependence of end of infusion concentrations and AUC: increase approximately dose proportionally; also recorded: increased approximately proportionately to the dose administered
[1]; at the MTD (17 mg/m^2/24 h)
  AUC (±SD): 10.5 (±7.3) μM × hour
  clearance (±SD): 153 mL/min
[2]
  dose recovered in urine as unchanged drug: less than 4%
[3]; 12 mg/m^2
  toxicities, part 1: no further toxicities were observed
[3]; [13]
  Leukopenia, Grade 2, %: 2.1%
  Neutropenia, Grade 2, %: 2.1%
  Vomiting, Grade 2, %: 2.1%
[3]; 17 mg/m^2, six patients
  DLT, part 1: none experienced DLT
[3]; 17 mg/m^2/24 h, 22 patients
  DLTs, part 2: no DLTs
[3]; [14]
  Hypophosphatemia, Grade 2, %: 2.1%
  Leukopenia, Grade 3, %: 2.1%
  Thrombocytopenia, Grade 2, %: 2.1%
[3]; [15]
  Leukopenia, Grade 2, %: 2.1%
  Neutropenia, Grade 2, %: 2.1%
  Neutropenia, Grade 3, %: 2.1%
[3]; [16]
  Hyperglycemia, Grade 3, %: 2.1%
  Hypocalcemia, Grade 2, %: 2.1%
  Hypophosphatemia, Grade 2, %: 2.1%
  Leukopenia, Grade 2, %: 2.1%
  Leukopenia, Grade 3, %: 2.1%
  Mucosal Inflammation, Grade 2, %: 2.1%
  Nausea, Grade 3, %: 2.1%
  Thrombocytopenia, Grade 2, %: 2.1%
  Vomiting, Grade 3, %: 2.1%
[3]; 24-hour IV infusion, 21-day cycles
  maximum tolerated dose: 17 mg/m^2
[3]; all doses
  neuropathy: without the development of neuropathy
[4]; 17 mg/m^2/24 h, non-small cell lung cancer
  Number of cycles, patient with stable disease: 12 ^a cycles
[4]; 17 mg/m^2/24 h, ovarian cancer
  Number of cycles, patient with stable disease: 11 ^a cycles
[4]; 17 mg/m^2/24 h, part 2
  patients with prolonged stable disease: four
[4]; all patients
  objective tumor response (RECIST): no objective tumor responses; also recorded: no partial or complete responses
[5]
  levels of the Ca125 antigen: No decreases
[6]
  pIC50: 8.66
[7]
  spindle pole separation: inhibits spindle pole separation
[8]
  proliferation: inhibits proliferation
[9]
  proliferation: inhibits proliferation
[10]
  proliferation: inhibits proliferation
[11]
  growth of xenograft tumors: inhibited to a similar degree
[12]
  selectivity for KSP compared with other kinesins: > 20,000 fold

## CC(=O)O[C@H]1C(=O)[C@@]2(C)[C@H]([C@H](OC(=O)c3ccccc3)[C@]3(O)C[C@H](OC(=O)[C@H](O)[C@@H](NC(=O)c4ccccc4)c4ccccc4)C(C)=C1C3(C)C)[C@]1(OC(C)=O)CO[C@@H]1C[C@@H]2O [paclitaxel, reference compound]
[11]
  growth of xenograft tumors: inhibited to a similar degree
